Experimental data collected from several papers.
Lines come from different studies, so protocols differ.
CYP2D6: Cytochrome P450 2D6 (CYP2D6, Homo sapiens, UniProt P10635)

`Oc1c(-n2ccnn2)cnn1-c1cc(N2CCOCC2)ncn1` has a half-life of 2.2 h (female dog, plasma; oral, 1.5 mg/kg).
`O=C(NCCN1CCCC1)c1cc(-c2ccc(CN3CCOCC3)cc2)nc2ccc(F)cc12` gave a half-life of 20 h (male beagle dog, blood; oral, 3 mg/kg).
`Cc1ccc(C(CS(=O)(=O)c2ccccc2)=NN=C2N=C(c3ccc(Br)cc3)CS2)cc1` has a viability of 55.1% (WM 266-4; cell growth or viability, MTT; 1.6 µg, 48 h).
`COCCc1ccc(OCC(O)CNC(C)C)cc1` (stereo not drawn) has an AUC(0-t) of 758 ng·h/mL (CYP2D6; human, plasma; oral, 100 mg, single dose, healthy volunteers).
`Cc1nc(-c2cnc(NC(C)C)n(C)c2=O)ccc1Oc1ccnc(-c2cnn(C)c2)c1` gave an AUC(0-t) of 7030 ng·h/mL (male beagle dog, plasma; oral, 3 mg/kg).
For `COC(=O)C1CCN(C(=O)c2cccc(NCc3cnc4nc(N)nc(N)c4n3)c2)CC1`, the inhibition was -11.1% (CYP2D6; enzyme activity, inhibitor, luciferase; 10 µM).
`CC[C@@H]1CN(C(=O)NCC(F)(F)F)C[C@@H]1c1cnc2cnc3[nH]ccc3n12` gave an AUC(0-t) of 558 ng·h/mL (beagle dog, plasma; oral, 1 mg/kg, single dose).
`CCn1c(=O)c(-c2cc(NC(=O)Nc3ccccc3)c(F)cc2Br)cc2cnc(NC)cc21` gave an AUC(0-inf) of 4030 ng·h/mL (beagle dog, plasma; oral, 5 mg/kg, single dose).
For `Cc1ccc(C(CS(=O)(=O)c2ccccc2)=NNC2=NC(=O)C(=NNc3ccc([N+](=O)[O-])cc3)S2)cc1`, the viability was 50.5% (WM 266-4; cell growth or viability, MTT; 1.6 µg, 48 h).
With `CCOC(=O)C1CCN(C(=O)c2ccc(N(CC)Cc3cnc4nc(N)nc(N)c4n3)cc2)CC1` the inhibition was -4.18% (CYP2D6; enzyme activity, inhibitor, luciferase; 10 µM).
`CNC(=O)c1cc(Oc2ccc(NC(=O)Nc3ccc(Cl)c(C(F)(F)F)c3)cc2)ccn1` gave a viability of 58.5% (WM 266-4; cell growth or viability, MTT; 1.6 µg, 48 h).
For `COc1cc2c3c(n(CCCN4CCOCC4)c(=O)c2cc1OC)-c1cc2c(cc1C3=O)OCO2`, the AUC(0-inf) was 383 ng·h/mL (male beagle dog, plasma; intravenous, 10 mg/m², infusion).
